In ChEMBL document CHEMBL1134569, “Synthesis and in vitro and in vivo antimalarial activity of new 4-anilinoquinolines” (J Med Chem, 2001):

Experiments:
Plasmodium falciparum [1] = test: Inhibitory activity against chloroquine-resistant Plasmodium falciparum FcB1R; format: functional, organism-based; details: Plasmodium falciparum
[2] = Cytotoxicity upon MRC-5 cells (diploid embryonic lung cell line) at 8 uM; format: cell-based, MRC5; details: human
Procedure, shortened: (§1)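 MRC-5 human diploid embryonic lung cells seeded at 5000/well, washed after 24 h, then given 2-fold drug dilutions in RPMI + 5% FCS (final DMSO below 0.5%). Incubated at 37 °C, 5% CO₂, for 7 days. MTT read-out at 540 nm, scored as percent absorbance reduction versus untreated controls.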

[3] = Cytotoxicity upon MPMs (mouse peritoneal macrophages) at 32 uM
Procedure, shortened: (§2)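 Mouse peritoneal macrophages harvested 48 h after potato-starch stimulation and seeded at 30000 cells/well. After 24 h, washed and exposed to 2-fold drug dilutions in RPMI + 5% FCS (final DMSO below 0.5%) at 37 °C, 5% CO₂, for 7 days. Toxicity scored microscopically as toxic or not versus untreated controls.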

[4] = Cytotoxicity upon MPMs (mouse peritoneal macrophages) at 8 uM conc.;NT=No Toxicity; procedure, shortened: as §2
[5] = Cytotoxicity upon MPMs (mouse peritoneal macrophages) at 2 uM; procedure, shortened: as §2
[6] = Cytotoxicity upon MRC-5 cells (diploid embryonic lung cell line) at 1 uM; format: cell-based, MRC5; details: human; procedure, shortened: as §1
[7] = Cytotoxicity upon MRC-5 cells (diploid embryonic lung cell line) at 32 uM; format: cell-based, MRC5; details: human; procedure, shortened: as §1
[8] = Cytotoxicity upon MPMs (mouse peritoneal macrophages) at 12.5 uM conc.; Toxic; procedure, shortened: as §2
[9] = Cytotoxicity upon MRC-5 cells (diploid embryonic lung cell line) at 6.3 uM; format: cell-based, MRC5; details: human; procedure, shortened: as §1
[10] = Cytotoxicity upon MRC-5 cells (diploid embryonic lung cell line) at 12.5 uM; format: cell-based, MRC5; details: human; procedure, shortened: as §1
[11] = Cytotoxicity upon MPMs (mouse peritoneal macrophages) at 6.3 uM conc.; Toxic; procedure, shortened: as §2
[12] = Cytotoxicity upon MRC-5 cells (diploid embryonic lung cell line) at 3.1 uM; format: cell-based, MRC5; details: human; procedure, shortened: as §1
Mus musculus [13] = test: Antimalarial activity on Plasmodium berghei in mice (Mus musculus) dosed at 40 mg/kg at day 4; format: functional
Procedure, shortened: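 Female Swiss CD-1 mice (4 weeks, 20-25 g), three per group, infected ip with about 10⁷ P. berghei ANKA 65 parasitized erythrocytes from an infected donor. Dosed orally at 40 mg/kg in 100% DMSO at infection, then ip for the following 4 days. Parasitaemia reduction and mean survival time compared with three DMSO-dosed infected controls.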

[14] = Cytotoxicity upon MPMs (mouse peritoneal macrophages) at 12.5 uM conc.;NT=No Toxicity; procedure, shortened: as §2
Plasmodium falciparum [15] = test: Inhibitory activity against chloroquine-sensitive Plasmodium falciparum THAI
[16] = Cytotoxicity upon MRC-5 cells (diploid embryonic lung cell line) at 1.6 uM conc.; format: cell-based, MRC5; details: human; procedure, shortened: as §1
[17] = Cytotoxicity upon MRC-5 cells (diploid embryonic lung cell line) at 25 uM conc.; format: cell-based, MRC5; details: human; procedure, shortened: as §1
Mus musculus [18] = test: Change in the mean survival time of the treated mice infected with Plasmodium berghei, dosed at 40 mg/kg; format: functional
Procedure, shortened: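 P. berghei ANKA 65 in 4-week-old female Swiss CD-1 mice (20-25 g), infected ip with about 10⁷ parasitized erythrocytes; 40 mg/kg given orally at infection (formulated in 100% DMSO), then ip over the following 4 days; three mice per group; mean survival time of treated mice compared with three infected DMSO-dosed controls.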

Plasmodium falciparum [19] = test: Inhibitory activity against chloroquine-resistant Plasmodium falciparum K1; format: functional, organism-based
[20] = Cytotoxicity upon MPMs (mouse peritoneal macrophages) at 6.3 uM; procedure, shortened: as §2

N#Cc1ccc(CN2CCN(Cc3cc(NC(=O)CN4CCCCC4)cc(Nc4ccnc5cc(Cl)ccc45)c3)CC2)cc1
IC50 (Plasmodium falciparum [1]): 0.0133 µM | cytotoxicity at 8 µM [2]: 100% | Cytotoxicity [3]: Cytotoxicity upon MPMs at 32 uM | NT [4]: Cytotoxicity upon MPMs at 2 uM | NT [5]: Cytotoxicity upon MPMs at 2 uM | cytotoxicity at 1 µM [6]: 0% | cytotoxicity at 32 µM [7]: 100%

CC1CCN(CC(=O)Nc2cc(CO)cc(Nc3ccnc4cc(Cl)ccc34)c2)CC1
Cytotoxicity [8]: Toxic | cytotoxicity at 6.3 µM [9]: 0% | IC50 (Plasmodium falciparum [1]): 0.0777 µM | cytotoxicity at 12.5 µM [10]: 100% | Cytotoxicity [11]: Toxic | cytotoxicity at 3.1 µM [12]: 0%

O=C(CN1CCCCC1)Nc1cc(COC(=O)CCCCN2CCCCC2)cc(Nc2ccnc3cc(Cl)ccc23)c1
cytotoxicity at 6.3 µM [9]: 90% | IC50 (Plasmodium falciparum [1]): 0.0155 µM | Reduction in parasitemia (Mus musculus [13]): 99.99% | NT [14]: Cytotoxicity upon MPMs at 2 uM | IC50 (Plasmodium falciparum [15]): 0.0173 µM | cytotoxicity at 1.6 µM [16]: 0% | cytotoxicity at 25 µM [17]: 92% | NT [5]: Cytotoxicity upon MPMs at 2 uM | Excess MST (Mus musculus [18]): 0% | IC50 (Plasmodium falciparum [19]): 0.0191 µM | NT [20]: Cytotoxicity upon MPMs at 2 uM

O=C(CN1CCCCC1)Nc1cc(COC(=O)c2ccnc3ccccc23)cc(Nc2ccnc3cc(Cl)ccc23)c1
Cytotoxicity [8]: Toxic | cytotoxicity at 6.3 µM [9]: 100% | IC50 (Plasmodium falciparum [1]): 0.0256 µM | cytotoxicity at 1.6 µM [16]: 62% | cytotoxicity at 25 µM [17]: 100% | NT [5]: Cytotoxicity upon MPMs at 2 uM | Cytotoxicity [11]: Toxic

CN(C)CCCNCc1cc(NC(=O)CN2CCCCC2)cc(Nc2ccnc3cc(Cl)ccc23)c1
IC50 (Plasmodium falciparum [1]): 0.134 µM | cytotoxicity at 8 µM [2]: 0% | Cytotoxicity [3]: Cytotoxicity upon MPMs at 32 uM | NT [4]: Cytotoxicity upon MPMs at 2 uM | NT [5]: Cytotoxicity upon MPMs at 2 uM | cytotoxicity at 1 µM [6]: 0% | cytotoxicity at 32 µM [7]: 78%

O=C(CN1CCCCC1)Nc1cc(COC(=O)CCCCN2CCOCC2)cc(Nc2ccnc3cc(Cl)ccc23)c1
cytotoxicity at 6.3 µM [9]: 0% | IC50 (Plasmodium falciparum [1]): 0.0141 µM | Reduction in parasitemia (Mus musculus [13]): 97.9% | NT [14]: Cytotoxicity upon MPMs at 2 uM | IC50 (Plasmodium falciparum [15]): 0.0152 µM | cytotoxicity at 1.6 µM [16]: 0% | cytotoxicity at 25 µM [17]: 0% | NT [5]: Cytotoxicity upon MPMs at 2 uM | Excess MST (Mus musculus [18]): 100% | IC50 (Plasmodium falciparum [19]): 0.0225 µM | NT [20]: Cytotoxicity upon MPMs at 2 uM

O=C(CN1CCCCC1)Nc1cc(COC(=O)CCCCCCCN2CCCCC2)cc(Nc2ccnc3cc(Cl)ccc23)c1
Cytotoxicity [8]: Toxic | cytotoxicity at 6.3 µM [9]: 84% | IC50 (Plasmodium falciparum [1]): 0.165 µM | cytotoxicity at 1.6 µM [16]: 0% | cytotoxicity at 25 µM [17]: 83% | NT [5]: Cytotoxicity upon MPMs at 2 uM | Cytotoxicity [11]: Toxic

CN(C)CCNCc1cc(NC(=O)CN2CCCCC2)cc(Nc2ccnc3cc(Cl)ccc23)c1
IC50 (Plasmodium falciparum [1]): 0.0155 µM | cytotoxicity at 8 µM [2]: 15% | Cytotoxicity [3]: Cytotoxicity upon MPMs at 32 uM | NT [4]: Cytotoxicity upon MPMs at 2 uM | NT [5]: Cytotoxicity upon MPMs at 2 uM | cytotoxicity at 1 µM [6]: 0% | cytotoxicity at 32 µM [7]: 100%

O=C(CN1CCCCC1)Nc1cc(CN2CCOCC2)cc(Nc2ccnc3cc(Cl)ccc23)c1
IC50 (Plasmodium falciparum [1]): 0.0095 µM | Reduction in parasitemia (Mus musculus [13]): 100% | cytotoxicity at 8 µM [2]: 0% | IC50 (Plasmodium falciparum [15]): 0.0128 µM | Cytotoxicity [3]: Cytotoxicity upon MPMs at 32 uM | NT [4]: Cytotoxicity upon MPMs at 2 uM | NT [5]: Cytotoxicity upon MPMs at 2 uM | cytotoxicity at 1 µM [6]: 0% | IC50 (Plasmodium falciparum [19]): 0.0124 µM | cytotoxicity at 32 µM [7]: 100%

O=Cc1cc(NC(=O)CN2CCCCC2)cc(Nc2ccnc3cc(Cl)ccc23)c1
IC50 (Plasmodium falciparum [1]): 0.282 µM | cytotoxicity at 8 µM [2]: 0% | NT [4]: Cytotoxicity upon MPMs at 2 uM | NT [5]: Cytotoxicity upon MPMs at 2 uM | cytotoxicity at 1 µM [6]: 0% | cytotoxicity at 32 µM [7]: 0%
